Experimental data of several laboratories.
Lines come from different studies, so protocols differ.
Target: Rho-associated protein kinase 2 (ROCK2, Homo sapiens, UniProt O75116)

SMILES	assay	conditions	remaining binding
C[C@@H](c1cccc(C#N)c1)n1cc(Cl)cc(C(N)=O)c1=N	cell-free assay, competition with immobilised ligand	1 µM	90%
C[C@@H](c1ccc(-n2cnc3c(N)ncnc32)cc1)N1CCc2nn(C)c(Cc3ccccc3)c2C1=O	binding, competition with immobilised ligand	0.1 µM	77%
CCN1CCN(Cc2ccc(C(=O)Nc3ccc(C)c(Oc4ccc5c(c4)CC(=O)N5)c3)cc2C(F)(F)F)CC1	binding, competition with immobilised ligand	1 µM	74%
CN1CCN(c2cnc3c(C4CCN(C(=O)c5ccc(OC(F)(F)F)cc5N)CC4)ncnc3c2)CC1	cell-free assay, competition with immobilised ligand	1 µM	100%
O=C(Nc1c[nH]nc1C(=O)NC1CCNCC1)c1cc(F)cc(F)c1	binding, competition with immobilised ligand	1 µM	88%
N#CC1(c2ccccn2)CCN(Cc2cc(C(=O)N3CCCC3)c(=O)n3ccccc23)CC1	cell-free assay, competition with immobilised ligand	1 µM	72%
O=C(NCCCN1CCOCC1)c1ccc(Nc2ncc(Cl)c(-c3ccc(Cl)s3)n2)cc1	binding, competition with immobilised ligand	1 µM	61%
CN(C)c1nccc(-c2cnc3ncccn23)n1	binding	1 µM	100%
CC(=O)N1CCC(c2ccc(C(=O)NC(=N)N)cc2C(F)(F)F)CC1	cell-free assay, competition with immobilised ligand	1 µM	100%
N[C@@H]1CCN(c2nccc(-c3cnn4ncccc34)n2)C1	binding	1 µM	100%
CNC(=O)Nc1ccc2c(c1)CC[C@@]21OC(=O)N(CC(=O)N(Cc2ccc(F)cc2)[C@@H](C)C(F)(F)F)C1=O	cell-free assay, competition with immobilised ligand	1 µM	96%
COc1cnc(Nc2cccc(S(N)(=O)=O)c2)nc1N1CCN(c2ccccc2)CC1	binding, competition with immobilised ligand	1 µM	90%
Cc1nc(N2CC[C@@H](O)C2)ncc1-c1cc(C(F)(F)F)cc2[nH]ncc12	binding, competition with immobilised ligand	1 µM	77%
O=C(c1ccc(Nc2ncc(Cl)c(-c3cc4ccccc4s3)n2)cc1)N1CCC(N2CCCC2)CC1	binding, competition with immobilised ligand	1 µM	7.2%
CN(CCCC(F)(F)F)c1nccc(-c2cnn3ncccc23)n1	binding	1 µM	100%
O=C(c1ccc(Nc2ncc(Cl)c(-c3ccc(Cl)s3)n2)cc1)N1CCC(N2CCCC2)CC1	binding, competition with immobilised ligand	1 µM	4.3%
COc1ncc2cc3ccccc3nc2c1C#N	cell-free assay, competition with immobilised ligand	5 µM	98%
C[C@@H]1CCN(c2nccc(-c3cnn4ncccc34)n2)C1	binding	1 µM	98%
Cn1cc(Cl)c2c(Oc3c(F)cc(Nc4cc(Cl)nc(N)n4)cc3F)ccnc21	cell-free assay, competition with immobilised ligand	0.1 µM	83%
CC1CCCN1c1nccc(-c2cnn3ncccc23)n1 (stereo not drawn)	binding	1 µM	100%
C[C@@H]1CN(c2ccc3ncc(-c4ccc5[nH]nc(C6CC6)c5c4)n3n2)C[C@H](C)O1	binding, competition with immobilised ligand	50 nM	69%
CN(c1nccc(-c2cnn3ncccc23)n1)C1CC1	binding	1 µM	100%
COc1cnc(Nc2cccc(S(N)(=O)=O)c2)nc1N1CCN(c2ccccc2)C(=O)C1	binding, competition with immobilised ligand	1 µM	78%
N#Cc1ccccc1CSc1nnc2c(n1)[nH]c1ccccc12	binding, competition with immobilised ligand	10 µM	80%
